In ChEMBL document CHEMBL1153057, “Chemical constituents of propolis from Myanmar and their preferential cytotoxicity against a human pancreatic cancer cell line” (2009):
The source made the active and inactive calls. No cut-off for these calls is given here.

Key:
[1] = tested on: PANC-1; assay: Cytotoxicity against human PANC1 cells in nutrient-deprived condition assessed as 100% cell death after 24 hrs by WST8 assay; assay type: functional
Outline: (§1)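 PANC-1 cells, 2 × 10⁴ per well, grown 24 h in DMEM at 37 °C under 5% CO2, PBS-washed, then switched to DMEM or nutrient-deprived medium (glucose-, amino acid- and serum-free salts, vitamins, 25 mM HEPES, pH 7.4) holding serial dilutions for 24 h. Viability by WST-8 (10% in DMEM, 3 h, A450), blank-corrected against untreated control, mean of three wells. PC100/PC50 = concentration killing 100%/50% of cells preferentially in NDM.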

[2] = tested on: PANC-1; assay: Cytotoxicity against human PANC1 cells in nutrient-deprived condition assessed as 50% cell death after 24 hrs by WST8 assay; assay type: functional; outline: as §1
[3] = tested on: PANC-1; assay: Cytotoxicity against human PANC1 cells in nutrient-deprived condition assessed as complete preferential cell death at 6.25 uM within 24 hrs of starvation by WST8 assay; assay type: functional
[4] = tested on: PANC-1; assay: Cytotoxicity against human PANC1 cells in nutrient-deprived condition assessed as complete preferential cell death at 50 uM within 6 hrs of treatment by WST8 assay; assay type: functional
[5] = tested on: PANC-1; assay: Induction of apoptosis in human PANC1 cells in nutrient deprived condition assessed as morphological changes at 6.25 uM within 24 hrs of treatment using phase contrast microscopy by WST8 assay; assay type: functional, cell-based

Compound	CD100 [1] [µM]	PC50 [2] [µM]	Activity [3] [%]	Activity [4] [%]	Activity [5]
O=c1[nH]cc(F)c(=O)[nH]1 [FLUOROURACIL]	>100	>100	–	–	–
COc1cc(C[C@H]2C(=O)OC[C@@H]2Cc2ccc(OC)c(OC)c2)ccc1O [ARCTIGENIN]	1	0.4	–	–	–
CC(=O)O[C@H]1C(=O)[C@@]2(C)[C@H]([C@H](OC(=O)c3ccccc3)[C@]3(O)C[C@H](OC(=O)[C@H](O)[C@@H](NC(=O)c4ccccc4)c4ccccc4)C(C)=C1C3(C)C)[C@]1(OC(C)=O)CO[C@@H]1C[C@@H]2O [PACLITAXEL]	>100	>100	–	–	–
C[C@H](CC/C=C(\CO)C(=O)O)[C@H]1CC[C@@]2(C)[C@@H]3CC[C@H]4C(C)(C)[C@@H](O)CC[C@@]45C[C@@]35CC[C@]12C	>100	>100	–	–	–
C[C@H](CC/C=C(\CO)C(=O)O)[C@H]1CC[C@@]2(C)[C@@H]3CC[C@H]4C(C)(C)[C@H](O)CC[C@@]45C[C@@]35CC[C@]12C	25	15.5	–	–	–
C/C(=C\CC(O)[C@@H](C)[C@H]1CC[C@@]2(C)[C@@H]3CC[C@H]4C(C)(C)[C@H](O)CC[C@@]45C[C@@]35CC[C@]12C)C(=O)O (stereo partly specified)	25	13.4	–	–	–
C[C@H](CC/C=C(\CO)C(=O)O)[C@H]1CC[C@@]2(C)[C@@H]3CC[C@@H]4[C@@]5(CCC(=O)[C@@]4(C)CO)C[C@@]35CC[C@]12C	>100	>100	–	–	–
C/C(=C\CC[C@@H](C)[C@H]1CC[C@@]2(C)[C@@H]3CC[C@@H]4[C@@]5(CCC(=O)[C@@]4(C)CO)C[C@@]35CC[C@]12C)C(=O)O	>100	>100	–	–	–
CC(C)=CCc1c(O)cc(O)c2c1O[C@H](c1ccc(O)cc1)CC2=O [SOPHORAFLAVANONE B]	50	39.4	–	–	–
C/C(C=O)=C\CC[C@@H](C)[C@H]1CC[C@@]2(C)[C@@H]3CC[C@H]4C(C)(C)[C@@H](O)CC[C@@]45C[C@@]35CC[C@]12C	>100	>100	–	–	–
C/C(=C\C(O)C[C@@H](C)[C@H]1CC[C@@]2(C)[C@@H]3CC[C@H]4C(C)(C)C(=O)CC[C@@]45C[C@@]35CC[C@]12C)C(=O)O (stereo partly specified)	50	28	–	–	–
C/C(=C\CC[C@@H](C)[C@H]1CC[C@@]2(C)[C@@H]3CC[C@H]4C(C)(C)[C@H](O)CC[C@@]45C[C@@]35CC[C@]12C)C(=O)O [ISOMANGIFEROLIC ACID]	25	13.7	–	–	–
C[C@H](CC/C=C(\CO)C(=O)O)[C@H]1CC[C@@]2(C)[C@@H]3CC[C@H]4C(C)(C)C(=O)CC[C@@]45C[C@@]35CC[C@]12C	50	38.5	–	–	–
C/C(=C\C(O)C[C@@H](C)[C@H]1CC[C@@]2(C)[C@@H]3CC[C@H]4C(C)(C)[C@@H](O)CC[C@@]45C[C@@]35CC[C@]12C)C(=O)O (stereo partly specified)	>100	>100	–	–	–
C/C(=C/C=C/[C@@H](C)[C@H]1CC[C@@]2(C)[C@@H]3CC[C@H]4C(C)(C)C(=O)CC[C@@]45C[C@@]35CC[C@]12C)C(=O)O	6.3	4.3	100	100	Active
C/C(=C\CC[C@@H](C)[C@H]1CC[C@@]2(C)[C@@H]3CC[C@H]4C(C)(C)C(=O)CC[C@@]45C[C@@]35CC[C@]12C)C(=O)O [MANGIFERONIC ACID]	>100	>100	–	–	–
COc1ccc([C@@H]2CC(=O)c3c(O)cc(O)c(CC=C(C)C)c3O2)cc1CC=C(C)C	12.5	7.9	–	–	–
CC(C)=CCc1cc([C@@H]2CC(=O)c3c(O)cc(O)c(CC=C(C)C)c3O2)ccc1O [LESPEDEZAFLAVANONE B]	25	19.8	–	–	–
C/C(=C\CC[C@@H](C)[C@H]1CC[C@@]2(C)[C@@H]3CC[C@H]4C(C)(C)[C@@H](O)CC[C@@]45C[C@@]35CC[C@]12C)C(=O)O [MANGIFEROLIC ACID]	>100	>100	–	–	–
